Measurements pooled from the literature.
Converted amounts (≈) assume the structure as drawn.

Structure (SMILES)	tested on	test	system	conditions	measurement	value
CCCCCCCCCCCCCCCCCCCCc1cc(O)cc(O)c1	Streptococcus pneumoniae	microbial growth	–	–	IC50	> 200 µM
Cc1ccc(CN2C(=O)/C(=N\NC(=O)c3cc4ccccc4[nH]3)c3ccccc32)cc1	HT-29	cell growth or viability	–	30 µM	inhibition	91.1%
C=CC(c1ccc(-c2ccc(O)cc2)cc1)n1ccnc1 (centres unmarked)	Mycobacterium tuberculosis variant bovis BCG	microbial growth	BCG	–	MIC50	> 50 µM
COc1c2c(cc3c1OCO3)[C@]13C=C[C@H](OC)C[C@@H]1[N@](C2)C[C@H]3OC(=O)c1ccc2ccccc2c1	A2780	cell growth or viability, WST-1	–	–	IC50	> 10 µM
CCOC(=O)c1cc(-c2cccc(NC(=O)Nc3ccc(Cl)c(Cl)c3)c2)on1	Klebsiella pneumoniae	microbial growth, broth dilution	BAA1705	–	MIC	> 64 µg/mL
O=C(N/N=C1\C(=O)N(Cc2ccccc2)c2ccc(Cl)cc21)c1cc2ccccc2[nH]1	HT-29	cell growth or viability	–	30 µM	inhibition	94.3%
N#Cc1c[nH]c2ccccc12	Cryptosporidium parvum	parasite growth	HCT-8	24 h, intracellular	EC50	163 µM
Cc1cccc(-n2ncc(Cl)c(Cl)c2=O)c1	NCI-H1650	cell growth or viability, resazurin	–	96 h	IC50	1.24 µM
CC(C)CCCCCCCCCCCCc1cc(O)cc(O)c1	Streptococcus pneumoniae	microbial growth	–	–	IC50	77.3 µM
COc1ccc2c(c1)/C(=N/NC(=O)c1cc3ccccc3[nH]1)C(=O)N2Cc1ccccc1	HT-29	cell growth or viability	–	30 µM	inhibition	94%
COc1ccc(C=CC(=O)c2ccc(-c3ccccc3)cc2)cc1OC	Mycobacterium tuberculosis variant bovis BCG	microbial growth	BCG	7 days	MIC	100 µg/mL (≈ 290 µM)
COC(=O)c1cc(-c2cccc(NC(=S)Nc3ccccc3Cl)c2)on1	Klebsiella pneumoniae	microbial growth, broth dilution	BAA1705	–	MIC	> 64 µg/mL
N#Cc1ccc(CN2C(=O)/C(=N\NC(=O)c3cc4ccccc4[nH]3)c3ccccc32)cc1	HT-29	cell growth or viability	–	30 µM	inhibition	81.6%
COC(=O)c1cc(-c2cccc(NC(=O)Nc3ccc(C)c(Cl)c3)c2)on1	Klebsiella pneumoniae	microbial growth, broth dilution	BAA1705	–	MIC	> 64 µg/mL
O=C(N/N=C1\C(=O)N(Cc2ccccc2)c2ccc(Br)cc21)c1cc2ccccc2[nH]1	HT-29	cell growth or viability	–	30 µM	inhibition	94.7%
COC(=O)c1cc(-c2cccc(NC(=S)NC3CCCCC3)c2)on1	Klebsiella pneumoniae	microbial growth, broth dilution	BAA1705	–	MIC	> 64 µg/mL
O=C(N/N=C1\C(=O)N(Cc2ccccc2)c2ccccc21)c1cc2ccccc2[nH]1	HT-29	cell growth or viability	–	–	IC50	6.19 µM
COC(=O)c1cc(-c2cccc(NC(=O)Nc3ccc(Cl)cc3Cl)c2)on1	Klebsiella pneumoniae	microbial growth, broth dilution	BAA1705	–	MIC	> 64 µg/mL
N#CCc1c[nH]c2ccccc12	Cryptosporidium parvum	parasite growth	HCT-8	24 h, intracellular	EC90	1230 µM
COC(=O)c1cc(-c2cccc(NC(=O)Nc3ccc(F)c(F)c3)c2)on1	Klebsiella pneumoniae	microbial growth, broth dilution	BAA1705	–	MIC	> 64 µg/mL
CC(C)CCCCCCCCCCCCCCc1cc(O)cc(O)c1	Streptococcus pneumoniae	microbial growth	–	–	IC50	46.3 µM
C[C@H]1COc2c(N3CCN(C)CC3)c(F)cc3c(=O)c(C(=O)O)cn1c23	Klebsiella pneumoniae	microbial growth, broth dilution	BAA1705	–	MIC	64 µg/mL (≈ 177 µM)
O=C(N/N=C1\C(=O)N(Cc2ccc(Cl)cc2)c2ccccc21)c1cc2ccccc2[nH]1	HT-29	cell growth or viability	–	30 µM	inhibition	93.7%
